Assay results published in ChEMBL document CHEMBL4017509, “A Dual Modulator of Farnesoid X Receptor and Soluble Epoxide Hydrolase To Counter Nonalcoholic Steatohepatitis” (J Med Chem, 2017).
Active and inactive are the calls of the source. No cut-off for these calls is given here.

Key:
[1] = Tmax in C57BL/6JRj mouse at 10 mg/kg, po measured up to 480 mins post dose by LC-MS analysis; type: ADME, organism-based; conditions: in vivo
Outline: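 Male C57BL/6JRj mice (23−26 g), six dosed once orally at 10 mg/kg in water with 1% HPMC/Tween 80 (99:1), three vehicle. Tail-vein blood (20 μL) at 15, 30, 60, 120, 240 and 480 min, last by retro-orbital puncture. Blood spiked, acetonitrile precipitation with griseofulvin internal standard, LC−MS on phenyl-hexyl column. Noncompartmental PK analysis.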

[2] = target: Retinoic acid receptor alpha (Homo sapiens) (UniProt P10276); assay: Transactivation of human GAL4-fused RARalpha ligand binding domain expressed in […] cells at 10 uM after 12 to 14 hrs by dual-glo luciferase reporter gene assay; type: cell-based
Chain of Retinoic acid receptor alpha (Homo sapiens) (P10276 whole entry, the tested form may be a part): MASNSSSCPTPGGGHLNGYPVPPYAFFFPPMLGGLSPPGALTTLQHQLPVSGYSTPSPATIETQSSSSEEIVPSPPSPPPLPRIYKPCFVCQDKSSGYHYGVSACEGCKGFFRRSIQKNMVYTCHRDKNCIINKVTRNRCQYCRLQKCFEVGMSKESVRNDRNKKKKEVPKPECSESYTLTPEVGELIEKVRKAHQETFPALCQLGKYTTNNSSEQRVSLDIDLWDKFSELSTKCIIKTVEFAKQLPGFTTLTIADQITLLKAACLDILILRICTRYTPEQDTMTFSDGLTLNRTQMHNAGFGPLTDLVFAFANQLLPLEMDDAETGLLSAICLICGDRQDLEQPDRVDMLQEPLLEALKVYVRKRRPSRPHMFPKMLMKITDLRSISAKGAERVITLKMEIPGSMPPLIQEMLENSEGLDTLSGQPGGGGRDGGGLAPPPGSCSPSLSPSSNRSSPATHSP
Outline: (§1)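 HEK293T cells in DMEM/10% FCS, Opti-MEM before Lipofectamine LTX transfection with pFR-Luc reporter, pRL-SV40 and pFA-CMV GAL4–LBD plasmid. 5 h later compound in 0.1% DMSO, Opti-MEM, overnight (12−14 h). Dual luciferase; firefly/renilla ×1000 = RLU, fold over DMSO control; triplicates, ≥3 independent repeats.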

[3] = target: T1, Peroxisome proliferator-activated receptor gamma (Homo sapiens) (UniProt P37231); assay: Transactivation of human GAL4-fused PPARgamma ligand binding domain expressed in HEL293T cells at 10 uM after 12 to 14 hrs by dual-glo luciferase reporter gene assay relative to pioglitazone; type: cell-based
T1 sequence (whole entry): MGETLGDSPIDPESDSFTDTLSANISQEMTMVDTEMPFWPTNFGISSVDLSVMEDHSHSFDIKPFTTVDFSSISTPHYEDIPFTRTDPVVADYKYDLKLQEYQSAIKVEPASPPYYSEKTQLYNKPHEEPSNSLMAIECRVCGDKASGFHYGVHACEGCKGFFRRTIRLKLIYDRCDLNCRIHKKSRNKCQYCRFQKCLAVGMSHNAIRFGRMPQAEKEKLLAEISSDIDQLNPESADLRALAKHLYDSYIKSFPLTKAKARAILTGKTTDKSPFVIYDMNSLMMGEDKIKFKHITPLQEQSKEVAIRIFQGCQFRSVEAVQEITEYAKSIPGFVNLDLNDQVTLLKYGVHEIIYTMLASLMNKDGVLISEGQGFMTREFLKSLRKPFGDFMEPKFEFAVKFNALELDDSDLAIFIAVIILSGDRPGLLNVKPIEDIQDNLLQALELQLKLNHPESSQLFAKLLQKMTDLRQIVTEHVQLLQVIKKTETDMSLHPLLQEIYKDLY

[4] = target: T2, Bile acid receptor (Homo sapiens, UniProt Q96RI1); assay: Transactivation of FXR in human HepG2 cells assessed as CYP7A1 mRNA expression at 1 uM after 8 to 16 hrs by SYBR green based qRT-PCR analysis relative to DMSO control; type: ADME, cell-based
T2 sequence (Q96RI1 whole entry): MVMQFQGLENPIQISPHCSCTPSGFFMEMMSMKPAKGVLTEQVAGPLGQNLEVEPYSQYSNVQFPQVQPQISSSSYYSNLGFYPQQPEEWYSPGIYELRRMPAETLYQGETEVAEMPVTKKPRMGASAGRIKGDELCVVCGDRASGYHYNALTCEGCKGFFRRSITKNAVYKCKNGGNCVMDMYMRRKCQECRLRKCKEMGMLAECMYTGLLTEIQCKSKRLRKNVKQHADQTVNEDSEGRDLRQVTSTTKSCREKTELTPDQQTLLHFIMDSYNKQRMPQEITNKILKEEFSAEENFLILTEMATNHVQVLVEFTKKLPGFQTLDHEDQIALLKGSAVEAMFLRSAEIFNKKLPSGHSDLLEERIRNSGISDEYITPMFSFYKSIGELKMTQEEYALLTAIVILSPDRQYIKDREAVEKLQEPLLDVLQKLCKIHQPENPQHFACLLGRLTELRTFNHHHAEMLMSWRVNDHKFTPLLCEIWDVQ
Outline: (§2)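 HepG2 cells incubated with test compound (0.1 and 1 μM) or 0.1% DMSO for 8 or 16 h, washed in cold PBS, RNA extracted; target mRNA by SYBR Green qRT-PCR, duplicate samples, ≥4 independent experiments; comparative ΔΔCt with GAPDH reference, vehicle set as 100%.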

[5] = target: T3, Bile acid receptor (Homo sapiens) (UniProt Q96RI1); assay: Transactivation of FXR in human HepG2 cells assessed as SREBP1c mRNA expression at 1 uM after 8 to 16 hrs by SYBR green based qRT-PCR analysis relative to DMSO control; type: cell-based; outline: as §2
T3 sequence (whole entry): T2 sequence (Q96RI1 whole entry)

[6] = target: Peroxisome proliferator-activated receptor delta (Homo sapiens) (UniProt Q03181); assay: Transactivation of human GAL4-fused PPARdelta ligand binding domain expressed in […] cells at 10 uM after 12 to 14 hrs by dual-glo luciferase reporter gene assay; type: cell-based; outline: as §1
Chain of Peroxisome proliferator-activated receptor delta (Homo sapiens) (Q03181 whole entry, the tested form may be a part): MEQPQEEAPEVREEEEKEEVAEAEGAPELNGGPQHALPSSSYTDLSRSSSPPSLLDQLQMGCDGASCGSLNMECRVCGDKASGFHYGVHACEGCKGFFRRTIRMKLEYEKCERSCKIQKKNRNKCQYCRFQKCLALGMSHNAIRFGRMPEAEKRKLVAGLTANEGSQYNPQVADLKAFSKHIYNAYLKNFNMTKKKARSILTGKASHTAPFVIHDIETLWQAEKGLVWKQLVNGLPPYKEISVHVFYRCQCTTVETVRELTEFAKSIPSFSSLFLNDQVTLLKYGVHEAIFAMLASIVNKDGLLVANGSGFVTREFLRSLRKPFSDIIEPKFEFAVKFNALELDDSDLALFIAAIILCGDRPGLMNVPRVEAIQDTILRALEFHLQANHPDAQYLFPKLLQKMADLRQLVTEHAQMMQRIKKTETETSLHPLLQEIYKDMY

[7] = test system: Liver; assay: Drug metabolism in Sprague-Dawley rat liver microsomes assessed as N-(4-Amino-2-chlorobenzyl)-4-(tert-butyl)benzamide formation at 10 uM preincubated with NADPH regenerating system for 5 mins followed by addition of liver microsomes by LC-MS/MS method; type: ADME, microsome
[8] = target: Retinoic acid receptor RXR-alpha (Homo sapiens) (UniProt P19793); assay: Transactivation of human GAL4-fused RXRalpha ligand binding domain expressed in […] cells at 10 uM after 12 to 14 hrs by dual-glo luciferase reporter gene assay; type: cell-based; outline: as §1
Chain of Retinoic acid receptor RXR-alpha (Homo sapiens) (P19793 whole entry, the tested form may be a part): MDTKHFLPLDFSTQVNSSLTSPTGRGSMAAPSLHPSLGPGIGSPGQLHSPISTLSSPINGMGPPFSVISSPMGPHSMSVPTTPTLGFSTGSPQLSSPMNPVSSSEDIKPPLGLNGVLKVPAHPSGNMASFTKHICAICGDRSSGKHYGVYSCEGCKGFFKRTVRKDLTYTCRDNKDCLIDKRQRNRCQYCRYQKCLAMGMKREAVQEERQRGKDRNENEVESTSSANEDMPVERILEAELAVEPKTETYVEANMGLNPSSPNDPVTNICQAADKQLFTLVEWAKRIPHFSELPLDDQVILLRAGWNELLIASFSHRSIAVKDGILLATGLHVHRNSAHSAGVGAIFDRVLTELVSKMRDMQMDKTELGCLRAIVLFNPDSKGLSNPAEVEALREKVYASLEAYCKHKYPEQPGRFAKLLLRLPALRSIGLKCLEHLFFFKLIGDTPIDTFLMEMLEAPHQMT

[9] = target: T4, Bifunctional epoxide hydrolase 2 (Homo sapiens) (UniProt P34913); assay: Inhibition of sEH in human HuT-78 cells assessed as reduction in Pam3CSK4-stimulated TNFalpha release preincubated for 24 hrs followed by Pam3CSK4 addition measured after 18 hrs by ELISA; type: cell-based
T4 sequence (whole entry): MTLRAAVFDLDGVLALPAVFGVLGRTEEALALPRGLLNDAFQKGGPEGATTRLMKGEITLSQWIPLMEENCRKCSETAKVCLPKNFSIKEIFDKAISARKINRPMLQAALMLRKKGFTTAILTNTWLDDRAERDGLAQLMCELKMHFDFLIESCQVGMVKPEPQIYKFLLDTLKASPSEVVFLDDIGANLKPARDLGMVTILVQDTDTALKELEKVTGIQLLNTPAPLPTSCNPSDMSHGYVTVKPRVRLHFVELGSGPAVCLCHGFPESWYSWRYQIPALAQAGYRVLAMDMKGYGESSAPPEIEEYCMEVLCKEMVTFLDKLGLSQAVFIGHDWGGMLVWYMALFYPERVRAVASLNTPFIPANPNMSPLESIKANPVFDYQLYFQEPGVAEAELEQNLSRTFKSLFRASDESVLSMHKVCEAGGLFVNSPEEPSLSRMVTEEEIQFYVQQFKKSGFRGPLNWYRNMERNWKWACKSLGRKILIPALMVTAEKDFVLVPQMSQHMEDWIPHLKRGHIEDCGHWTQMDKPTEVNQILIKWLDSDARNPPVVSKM
Outline: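 HuT-78 cells in RPMI 1640 with 10% heat-inactivated FCS, 2.0 × 10^6 cells/well, exposed to compound (0.1% DMSO) for 24 h; medium then replaced with fresh compound plus Pam3CSK4 20 ng/mL for 18 h; supernatant TNFα measured by ELISA (absorbance 450 nm); each concentration repeated independently at least three times.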

## CC(C)(C)c1ccc(C(=O)NCc2ccc(NS(C)(=O)=O)cc2Cl)cc1
[1]
  Tmax: 30 min
[2]
  Activity: inactive
[3]
  Emax: 30%
[4]
  Activity: 52%
[5]
  Activity: 36%
[6]
  Activity: inactive
[7]
  Drug metabolism: Metabolite_Detected
[8]
  Activity: inactive
[9]
  inhibition: Active
